This is an account of results in ChEMBL document CHEMBL3046143, “Occurrence and distribution of organochlorine pesticides (OCPs) in tomato (Lycopersicon esculentum) crops from organic production” (J Agric Food Chem, 2003).

Structures can show the parent of a compound that is named as a salt. A value given as a limit tells only on which side of the number the result lay.

The test system of data set [1] is Fruit. As to the kind of experiment: Drug uptake in Solanum lycopersicum (tomato) fruit flesh after 60 to 151 days post germination by GC-ECD analysis. The format is ADME. In a few lines:
(§1)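 Organically grown tomatoes: seeded October 2000 in a pine-needle-enriched plot (period 1), transplanted in November to an unamended plot (periods 2–3), harvested March 2001. Tissues were blender-homogenized and analyzed by GC-ECD on a 30 m SPB-5 capillary column, with helium carrier at 1.5 mL/min. Quantified against external OCP standards as mean ng/g dry wt; LODs were 0.12–0.4 ng/g dry wt; samples were run in duplicate.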

The nature of data set [2]: Octanol-water partition coefficient, log KOW of the compound. The format is physicochemical. Conditions: read-out: log KOW.
The test system of data set [3] is Root. As to the kind of experiment: Drug uptake in Solanum lycopersicum (tomato) root after 60 to 151 days post germination by GC-ECD analysis. The format is ADME. In a few lines: as §1
Data set [4] relates to Stem. Put plainly: Drug uptake in Solanum lycopersicum (tomato) stem after 60 to 151 days post germination by GC-ECD analysis. The format is ADME. In a few lines:
as §1

Data set [5] relates to Root. Put plainly: Drug uptake in Solanum lycopersicum (tomato) root after 16 to 59 days post germination by GC-ECD analysis. The format is ADME. In a few lines:
as §1

Data set [6] has as its system Leaf. Put plainly: Drug uptake in Solanum lycopersicum (tomato) leaves after 60 to 151 days post germination by GC-ECD analysis. Format: ADME. In a few lines:
as §1

For data set [7], the system named is Stem. As to the kind of experiment: Drug uptake in Solanum lycopersicum (tomato) stem after 16 to 59 days post germination by GC-ECD analysis. The format is ADME. In a few lines: as §1
Data set [8] deals with Root. As to the kind of experiment: Drug uptake in Solanum lycopersicum (tomato) root after 1 to 15 days post germination by GC-ECD analysis. The format is ADME. In a few lines:
as §1

The test system of data set [9] is Leaf. As to the kind of experiment: Drug uptake in Solanum lycopersicum (tomato) leaves after 16 to 59 days post germination by GC-ECD analysis. The format is ADME. In a few lines: as §1
The test system of data set [10] is Stem. As to the kind of experiment: Drug uptake in Solanum lycopersicum (tomato) stem after 1 to 15 days post germination by GC-ECD analysis. Format: ADME. In a few lines: as §1
Data set [11] has as its system Leaf. As to the kind of experiment: Drug uptake in Solanum lycopersicum (tomato) leaves after 1 to 15 days post germination by GC-ECD analysis. The format is ADME. In a few lines: as §1
Data set [12] can be described thus: Root bioconcentration factor assessed as compound concentration in tomato plant dry mass to compound concentration in soil dry mass after 60 to 151 days post germination. In a few lines:
(§2)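 Root bioconcentration factor is the mean OCP concentration in tomato roots divided by the mean concentration in bulk soil, both on a dry weight basis. Both matrices were analyzed by GC-ECD with external standard quantification. Period 1 was in a pine-needle-enriched seedbed plot and periods 2–3 in an unamended transplant plot. Soil water content was measured by oven drying at 110 °C.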

Data set [13] can be described thus: Root bioconcentration factor assessed as compound concentration in tomato plant dry mass to compound concentration in soil dry mass after 16 to 59 days post germination. In a few lines:
as §2

Data set [14] can be described thus: Root bioconcentration factor assessed as compound concentration in tomato plant dry mass to compound concentration in soil dry mass after 1 to 15 days post germination. In a few lines:
as §2

The test system of data set [15] is Fruit. As to the kind of experiment: Drug uptake in Solanum lycopersicum (tomato) fruit peel after 60 to 151 days post germination by GC-ECD analysis. The format is ADME. In a few lines:
as §1

Consider `Cl[C@H]1[C@H](Cl)[C@@H](Cl)[C@H](Cl)[C@@H](Cl)[C@H]1Cl` [DELTA-HEXACHLOROCYCLOHEXANE], for which the Drug uptake in the data set with Fruit [1] was 2.3 ng/g; in the data set with Root [3], 1.7 ng/g; in the data set on Stem [4], 1.6 ng/g; with Root [5] it was 0.8 ng/g; in the data set with Leaf [6] it was 1.2 ng/g; in the data set with Stem [7], 3.6 ng/g. The Drug uptake in the data set on Root [8] was found to be 3.7 ng/g; in the data set on Leaf [9], 1.1 ng/g; in the data set on Stem [10] it was 4.7 ng/g; with Leaf [11], 2.4 ng/g; with Fruit [15] it was 1.4 ng/g. In addition, the logP in data set [2] is less than 4. In addition, the Ratio in [12] amounted to 1.5; in data set [13], 0.7; in data set [14], 18.5.
On to `Cl[C@H]1[C@H](Cl)[C@@H](Cl)[C@@H](Cl)[C@H](Cl)[C@H]1Cl` [LINDANE], for which the Drug uptake in the data set on Fruit [1] is given as 14.4 ng/g; in the data set with Root [3] it was 3.9 ng/g; with Stem [4], 4.6 ng/g; in the data set with Root [5], 4.7 ng/g; in the data set on Leaf [6], 0.9 ng/g; in the data set with Stem [7], 9.4 ng/g. Further, the Drug uptake came to 16.2 ng/g with Root [8]; 4 ng/g with Leaf [9]; 27.5 ng/g in the data set on Stem [10]; 9.9 ng/g in the data set with Leaf [11]; 2.1 ng/g in the data set on Fruit [15]. The logP in data set [2] was less than 4. For the same molecule, the Ratio in data set [12] was 3.2; in data set [13], 3.9; in data set [14] it was 12.3.
`O=S1(=O)OCC2C(CO1)C1(Cl)C(Cl)=C(Cl)C2(Cl)C1(Cl)Cl` (stereo not given) [ENDOSULFAN SULFATE]: the Drug uptake with Fruit [1] was determined as 305.5 ng/g; in the data set on Root [3] it was 71.4 ng/g; in the data set on Stem [4], 82.1 ng/g; with Root [5], 21.1 ng/g; in the data set on Leaf [6], 38.2 ng/g; in the data set with Stem [7], 99.7 ng/g. For the same molecule, the Drug uptake in the data set on Root [8] is 151.6 ng/g; in the data set with Leaf [9] it was 48.2 ng/g; with Stem [10], 246.9 ng/g; in the data set on Leaf [11], 126.5 ng/g; with Fruit [15] it was 80.6 ng/g. Besides, in data set [2], the logP was less than 4. In addition, the Ratio in data set [12] was found to be 4.5; in data set [13], 1.3; in data set [14], 9.2.
Regarding `O=S1OC[C@@H]2[C@H](CO1)[C@@]1(Cl)C(Cl)=C(Cl)[C@]2(Cl)C1(Cl)Cl` (stereo partly drawn) [ALPHA-ENDOSULFAN], the Drug uptake turned out to be 4.5 ng/g in the data set with Fruit [1]; 0.3 ng/g in the data set with Root [3]; 0.9 ng/g in the data set on Stem [4]; 1.3 ng/g in the data set with Root [5]; 3.5 ng/g in the data set with Leaf [6]; 0.9 ng/g in the data set on Stem [7]. The Drug uptake in the data set on Root [8] was determined as 0.8 ng/g; in the data set with Leaf [9], 1.5 ng/g; in the data set on Stem [10] it was 1.2 ng/g; with Leaf [11] it was 1 ng/g; in the data set on Fruit [15], 12.3 ng/g. Further, the logP in data set [2] was less than 4. Further, the Ratio in data set [12] came out at 4.3; in [13] it was 18.6; in data set [14], 10.
`Cl[C@H]1[C@H](Cl)[C@@H](Cl)[C@H](Cl)[C@@H](Cl)[C@@H]1Cl` [BETA-HEXACHLOROCYCLOHEXANE]: the Drug uptake is 5.4 ng/g with Fruit [1]; 1.2 ng/g in the data set with Root [3]; 2.1 ng/g in the data set with Stem [4]; 1.1 ng/g in the data set on Root [5]; 1.6 ng/g in the data set on Leaf [6]; 4.2 ng/g in the data set on Stem [7]. The Drug uptake in the data set with Root [8] was found to be 3.7 ng/g; with Leaf [9], 2.2 ng/g; with Stem [10], 8.9 ng/g; in the data set on Leaf [11], 4.2 ng/g; in the data set with Fruit [15] it was 1.5 ng/g. In addition, the logP in [2] is less than 4. The figures for the Ratio in data set [12], in [13] and in [14] were 3, 2.7 and 9.2, respectively.
As for `Cl[C@H]1[C@H](Cl)[C@H](Cl)[C@@H](Cl)[C@H](Cl)[C@H]1Cl` [ALPHA-HEXACHLOROCYCLOHEXANE], the Drug uptake is on record as 7.4 ng/g in the data set on Fruit [1]; 1.3 ng/g with Root [3]; 1.3 ng/g in the data set with Stem [4]; 0.4 ng/g in the data set on Root [5]; 0.6 ng/g in the data set with Leaf [6]; 1.1 ng/g with Stem [7]. Also, the Drug uptake was determined as 1.9 ng/g in the data set with Root [8]; 0.8 ng/g in the data set with Leaf [9]; 1.7 ng/g in the data set with Stem [10]; 1.2 ng/g in the data set on Leaf [11]; 1.4 ng/g in the data set on Fruit [15]. Further, the logP in data set [2] is less than 4. Besides, the figures for the Ratio in data set [12], in data set [13] and in [14] were 13, 4 and 9.5, respectively.
`ClC(Cl)=C(c1ccc(Cl)cc1)c1ccc(Cl)cc1` [DICHLORODIPHENYLDICHLOROETHYLENE]: the Drug uptake stood at 6.4 ng/g in the data set on Fruit [1]; 2.4 ng/g with Root [3]; 1.8 ng/g in the data set with Stem [4]; 23.2 ng/g with Root [5]; 6 ng/g in the data set with Leaf [6]; 8.6 ng/g with Stem [7]. Moreover, the Drug uptake with Root [8] is recorded as 9.1 ng/g; in the data set with Leaf [9], 2.2 ng/g; in the data set on Stem [10], 7.4 ng/g; in the data set on Leaf [11], 2.8 ng/g; in the data set on Fruit [15], 3.2 ng/g. The Ratio in [14] is 5.3.
As for `Clc1ccc(C(c2ccc(Cl)cc2)C(Cl)(Cl)Cl)cc1` [CHLOROPHENOTHANE], the Drug uptake with Fruit [1] stood at 29.2 ng/g; in the data set on Root [3], 7.3 ng/g; in the data set on Stem [4], 6.8 ng/g; in the data set with Root [5], 2.5 ng/g; with Leaf [6] it was 2.3 ng/g; in the data set with Stem [7], 10.5 ng/g. The Drug uptake in the data set with Root [8] is on record as 19.2 ng/g; in the data set with Leaf [9], 8.24 ng/g; in the data set with Stem [10] it was 9.4 ng/g; with Leaf [11], 8.9 ng/g; in the data set on Fruit [15] it was 8.8 ng/g. Also, the logP in data set [2] is greater than 6. Also, the Ratio in data set [14] worked out at 2.6.
In the case of `O=S1OC[C@@H]2[C@H](CO1)[C@]1(Cl)C(Cl)=C(Cl)[C@]2(Cl)C1(Cl)Cl` (stereo partly drawn) [BETA-ENDOSULFAN], the Drug uptake with Fruit [1] is on record as 6.6 ng/g; in the data set on Root [3], 0.9 ng/g; with Stem [4], 1.6 ng/g; with Root [5] it was 0.9 ng/g; in the data set on Leaf [6], 3.3 ng/g; with Stem [7] it was 3.2 ng/g. Moreover, the Drug uptake in the data set on Root [8] amounted to 2 ng/g; in the data set with Leaf [9] it was 2.9 ng/g; with Stem [10], 1.1 ng/g; with Leaf [11], 1.1 ng/g; in the data set with Fruit [15], 10.8 ng/g. Further, the logP in data set [2] is less than 4. For the same molecule, the Ratio in data set [12] amounted to 15; in data set [13] it was 15; in data set [14] it was 50.
